“And” between values parts separate entries of the source, which are not always exact repeats. Identical values can stand only once. “Also recorded” adds a separate entry of the source. Each block holds one compound with its values, some of them ahead of it.
Assays:
[1] = system: cAMP antibody (IBL cAMP-RIA); test: IBL cAMP-RIA; type: binding; settings: for Specificity IBL cAMP-RIA: EC50cAMP/EC50Analog
[2] = system: cAMP antibody (ENZO cAMP-EIA); test: ENZO cAMP-EIA, acetylation protocol; type: binding; settings: for Specificity ENZO cAMP-EIA: EC50cAMP/EC50Analog, acetylated
[3] = system: cGMP antibody (ENZO cGMP-EIA); test: ENZO cGMP-EIA, acetylation protocol; type: binding; settings: for Specificity ENZO cGMP-EIA: EC50cGMP/EC50Analog, acetylated
Lipophilicity = type: physicochemical; settings: calculated from log Kw data, cGMP scale
[4] = system: cGMP antibody (IBL cGMP-RIA); test: IBL cGMP-RIA; type: binding; settings: for Specificity IBL cGMP-RIA: EC50cGMP/EC50Analog; for Binding constant relative to cGMP: IBL cGMP-RIA
CHO cells = test: Cell membrane permeability in CHO cells; type: in vitro ADME, Chinese hamster; settings: serum-free medium, normally 20 min
Procedure, shortened: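 CHO cells were grown in DMEM with 10% FBS and 1% penicillin/streptomycin at 37°C, 5% CO2. Cells were exposed to various analog concentrations in serum-free medium, normally for 20 min, then PBS-washed. Lysis used hypotonic buffer on ice for 30 min, scraping, liquid-nitrogen freeze/thaw and needle disruption. Cleared supernatant was lyophilized for EIA. Intracellular concentration assumed a 1.5 pl cell volume; % permeability = intracellular/extracellular […].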

[5] = system: cGMP antibody (ENZO cGMP-EIA); test: ENZO cGMP-EIA, non-acetylated; type: binding; settings: non-acetylated cGMP-EIA from ENZO
[6] = system: PKG (VASP phosphorylation) in human platelets; test: VASP phosphorylation western blot, pVASP Ser-239; type: cell-based; settings: for Concentration for maximal VASP phosphorylation: after 20 min, pVASP antibody 16C2
Procedure, shortened: (§1)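 Washed human platelets were exposed to various analog concentrations for the indicated times. Protein extracts (10 µg) were run on 9% reducing SDS-PAGE and wet-blotted to nitrocellulose. Blots were blocked in 3% milk/Tris-saline-Tween and probed 1:10,000 with 16C2 (pVASP Ser-239, PKG site) or 5C6 (pVASP Ser-157, PKA site). HRP goat anti-mouse (1:5,000) and ECL gave detection.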

human platelets = test: Cell membrane permeability in washed human platelets; type: in vitro ADME; settings: for Time to equilibrium of inside/outside concentration: platelets, Fig. 1b; for cNMP conc. inside platelets (% of external): washed human platelets, 37°C, normally 20 min; for Diffusion into the cell, result in words: compounds with log Kw < 1
Procedure, shortened: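 Human blood from medication-free donors was collected into citrate–EGTA buffer. Platelet-rich plasma (300×g) was pelleted (380×g), washed in Hepes buffer pH 7.4 and used at 3 × 10^8 platelets/ml. Cells were exposed to analogs at 37°C, normally for 20 min or over a time course. They were lysed in […] buffer pH 8.1 with 1 mM IBMX on ice, then freeze/thaw and needle disruption. Lyophilized supernatant went to EIA, assuming a 5.2 fl cell volume.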

PKG Iβ = settings: ref Poppe et al. (2008); cited from earlier work
[7] = system: PKA (VASP phosphorylation) in human platelets; test: VASP phosphorylation western blot, pVASP Ser-157; type: cell-based; settings: for Concentration needed for comparable VASP phosphorylation (PKA activation): pVASP antibody 5C6
Procedure, shortened: as §1

[8] = system: cAMP antibody (ENZO cAMP-EIA); test: ENZO cAMP-EIA, non-acetylated; type: binding; settings: non-acetylated cAMP-EIA from ENZO
PKA II = settings: ref Poppe et al. (2008); cited from earlier work
[9] = system: cGMP antibody (Cayman cGMP-EIA); test: Cayman cGMP-EIA; type: binding; settings: EC50cGMP/EC50Analog
[10] = system: cAMP and cGMP antibodies of the tested immunoassays; test: Interference with the tested cAMP and cGMP immunoassays; type: binding

SMILES: O=C(Nc1ncnc2c1ncn2[C@@H]1O[C@@H]2COP(=O)(O)OC2C1O)c1ccccc1 (stereo in doubt) [6-Bnz-cAMP, N^6-Benzoyladenosine-3`,5`- cyclic monophosphate]
Specificity IBL cAMP-RIA [1]: 0.009
Specificity ENZO cAMP-EIA [2]: 0.006

Cross-reactivity / binding to the cGMP antibody in the EIA, result in words [3]: does not bind
Relative lipophilicity (Lipophilicity): 200
SMILES: O=c1c2nc(Br)n([C@@H]3O[C@@H]4CO[P@@](O)(=S)O[C@H]4[C@H]3O)c2nc2[nH]c(-c3ccccc3)cn12 (single isomer, unassigned) [Rp-8-Br-PET-cGMPS]
Specificity ENZO cGMP-EIA [3]: 0.002
Specificity IBL cGMP-RIA [4]: 0.011

SMILES: Nc1ncnc2c1nc(Sc1ccc(Cl)cc1)n2[C@@H]1O[C@@H]2COP(=O)(O)O[C@H]2[C@H]1O [8-pCPT-cAMP, 8-(4-Chlorophenylthio)adenosine-3`,5`- cyclic monophosphate]
Specificity ENZO cAMP-EIA [2]: 0.0005

SMILES: Nc1nc2c(ncn2[C@@H]2O[C@@H]3COP(O)(=S)O[C@H]3[C@H]2O)c(=O)[nH]1 (single isomer, unassigned) [Rp-cGMPS, Guanosine- 3`,5`- cyclic monophosphorothioate, Rp-isomer]
Specificity ENZO cGMP-EIA [3]: 0.0027
Specificity IBL cGMP-RIA [4]: 0.10

cNMP conc. inside CHO cells (% of external) (CHO cells): 13.5 ± 11.5%
Relative binding EC50cGMP/EC50Analog [5]: 6.40
Cross-reactivity / binding to the cGMP antibody in the EIA, result in words [3]: strong cross-reactivity
Time to equilibrium of inside/outside concentration (human platelets): 10 to 20 min
cNMP conc. inside platelets (% of external) (human platelets): 12.1 ± 3.5%
Binding constant relative to cGMP [4]: ~20%
SMILES: Nc1nc2c(nc(Br)n2[C@@H]2O[C@@H]3COP(=O)(O)O[C@H]3[C@H]2O)c(=O)[nH]1 [8-Br-cGMP, 8-Bromoguanosine-3`,5`- cyclic monophosphate]
Concentration for maximal VASP phosphorylation ([6]; human platelets): 200 µM
Specificity ENZO cGMP-EIA [3]: 4.90
Activation PKG Iβ Ka (PKG Iβ): 1.0 µM
Specificity IBL cGMP-RIA [4]: 0.20

cNMP conc. inside CHO cells (% of external) (CHO cells): 24.1 ± 9.7%
Relative binding EC50cGMP/EC50Analog [5]: 0.08
cNMP conc. inside platelets (% of external) (human platelets): 30.9 ± 5.7%
SMILES: O=c1c2nc(Br)n([C@@H]3O[C@@H]4COP(=O)(O)O[C@H]4[C@H]3O)c2nc2[nH]c(-c3ccccc3)cn12 [8-Br-PET-cGMP, β-Phenyl-1,N^2-etheno-8-Bromoguanosine-3`,5`- cyclic monophosphate]
Concentration sufficient to activate PKG ([6]; human platelets, VASP phosphorylation): 0.25 µM
Specificity ENZO cGMP-EIA [3]: 0.10
Percent of the cGMP affinity to the antibody ([3]; ENZO cGMP-EIA): 10%
Activation PKG Iβ Ka (PKG Iβ): 0.009 µM
Specificity IBL cGMP-RIA [4]: 0.015

cNMP conc. inside CHO cells (% of external) (CHO cells): 0.1 ± 0.2%
cNMP conc. inside platelets (% of external) (human platelets): 0.2 ± 0.3%
Relative binding EC50cAMP/EC50Analog [8]: 0.22
SMILES: Nc1ncnc2c1ncn2[C@H]1C[C@@H]2OP(=O)(O)OC[C@H]2O1 [2′-dcAMP, 2`- Deoxyadenosine- 3`,5`- cyclic monophosphate]
Diffusion into the cell, result in words (human platelets): too hydrophilic for any diffusion into the cell
VASP phosphorylation (PKA site), result in words [7]: no VASP phosphorylation
Specificity ENZO cAMP-EIA [2]: 0.034

SMILES: O[C@@H]1[C@@H]2OP(O)(=S)OC[C@H]2O[C@H]1n1cnc2cc(Cl)c(Cl)cc21 (single isomer, unassigned) [Sp-5,6-DCl-cBIMPS]
Activation PKA II Ka (PKA II): 0.12 µM
Specificity IBL cAMP-RIA [1]: 0.005
Concentration needed for comparable VASP phosphorylation (PKA activation) [7]: 100 µM

SMILES: CCCC(=O)Nc1ncnc2c1ncn2[C@@H]1O[C@@H]2COP(=O)(O)O[C@H]2[C@H]1O [6-MB-cAMP, N^6-Monobutyryladenosine-3`,5`-cyclic monophosphate]
Specificity IBL cAMP-RIA [1]: 0.012
Specificity ENZO cAMP-EIA [2]: 0.004

SMILES: CC(C)Cn1c(=O)n(C)c(=O)c2[nH]cnc21 [IBMX, 3-Isobutyl-1-methylxanthine]
Specificity Cayman cGMP-EIA [9]: <10^−5
Specificity ENZO cGMP-EIA [3]: <10^−6
Interference / cross-reaction with the tested immunoassays, result in words [10]: do not interfere
Specificity IBL cAMP-RIA [1]: <10^−4
Specificity ENZO cAMP-EIA [2]: <10^−5
Specificity IBL cGMP-RIA [4]: <10^−6

cNMP conc. inside CHO cells (% of external) (CHO cells): 0.3 ± 0.5%
Relative binding EC50cGMP/EC50Analog [5]: 2.2 and 2.21
cNMP conc. inside platelets (% of external) (human platelets): 0.5 ± 0.1%
SMILES: Nc1nc2c(ncn2[C@H]2C[C@@H]3OP(=O)(O)OC[C@H]3O2)c(=O)[nH]1 [2′-dcGMP, 2`- Deoxyguanosine- 3`,5`- cyclic monophosphate]
VASP phosphorylation (PKG site), result in words ([6]; concentrations up to 2 mM): no VASP phosphorylation
Specificity ENZO cGMP-EIA [3]: 0.052
Diffusion into the cell, result in words (human platelets): too hydrophilic for any diffusion into the cell
Activation PKG Iβ Ka (PKG Iβ): 21 µM

SMILES: Nc1ncnc2c1ncn2[C@@H]1O[C@@H]2COP(O)(=S)O[C@H]2[C@H]1O (single isomer, unassigned) [Rp-cAMPS, Adenosine- 3`,5`- cyclic monophosphorothioate, Rp-isomer]
Specificity IBL cAMP-RIA [1]: 0.67
Binding constant relative to cAMP ([1]; IBL cAMP-RIA): ~66%
Cross-reactivity in the cAMP-EIA, result in words [2]: strong cross-reactivity; also recorded: significant cross-reactivity
Specificity ENZO cAMP-EIA [2]: 0.68

SMILES: Cn1c(=O)c2[nH]cnc2n(C)c1=O [Theophylline, 1,3-dimethyl-7H-purine-2,6-dione]
Interference / cross-reaction with the tested immunoassays, result in words [10]: do not interfere

SMILES: CO[C@@H]1[C@@H]2OP(=O)(O)OC[C@H]2O[C@H]1n1c(Sc2ccc(Cl)cc2)nc2c(N)ncnc21 [8-pCPT-2′-OMe-cAMP, 8-(4-Chlorophenylthio)-2`-O-methyladenosine-3`,5`- cyclic monophosphate]
Specificity ENZO cGMP-EIA [3]: 0.0002
Specificity IBL cAMP-RIA [1]: 0.0066
Specificity ENZO cAMP-EIA [2]: 0.0003
Specificity IBL cGMP-RIA [4]: <10^−4

SMILES: Nc1ncnc2c1nc(Br)n2C1OC2COP(O)(=S)OC2C1O (single isomer, unassigned) [Rp-8-Br-cAMPS, 8-Bromoadenosine-3`,5`- cyclic monophosphorothioate, Rp-isomer]
Specificity ENZO cAMP-EIA [2]: 0.003

Cross-reactivity / binding to the cGMP antibody in the EIA, result in words [3]: strong cross-reactivity
Time to equilibrium of inside/outside concentration (human platelets): 10 to 20 min
cNMP conc. inside platelets (% of external) (human platelets): 19.6 ± 4.7%
Binding constant relative to cGMP [4]: ~30%
SMILES: Nc1nc2c(nc(Sc3ccc(Cl)cc3)n2C2O[C@@H]3COP(=O)(O)O[C@H]3[C@H]2O)c(=O)[nH]1 (stereo in doubt) [8-pCPT-cGMP, 8-(4-Chlorophenylthio)guanosine-3`,5`- cyclic monophosphate]
Specificity Cayman cGMP-EIA [9]: 0.0008
Concentration for maximal VASP phosphorylation ([6]; human platelets): 50 µM
Specificity ENZO cGMP-EIA [3]: 2.40
Activation PKG Iβ Ka (PKG Iβ): 0.9 µM
Specificity IBL cGMP-RIA [4]: 0.30

SMILES: Nc1ncnc2c1nc(Br)n2[C@@H]1O[C@@H]2COP(=O)(O)O[C@H]2[C@H]1O [8-Br-cAMP, 8-Bromoadenosine-3`,5`- cyclic monophosphate]
Activation PKA II Ka (PKA II): 0.09 µM
Specificity IBL cAMP-RIA [1]: 0.026
Concentration needed for comparable VASP phosphorylation (PKA activation) [7]: 500 µM
Specificity ENZO cAMP-EIA [2]: 0.004

SMILES: CCCCCCC(C(C)O)n1cnc2c(N)ncnc21.Cl (centres unmarked) [EHNA, 3-(6-aminopurin-9-yl)nonan-2-ol hydrochloride]
Interference / cross-reaction with the tested immunoassays, result in words [10]: do not interfere

Relative binding EC50cGMP/EC50Analog [5]: 1.00
SMILES: Nc1nc2c(ncn2[C@@H]2O[C@@H]3COP(=O)(O)O[C@H]3[C@H]2O)c(=O)[nH]1 [cGMP, Guanosine- 3`,5`- cyclic monophosphate]
Specificity Cayman cGMP-EIA [9]: 1.00
Specificity ENZO cGMP-EIA [3]: 1.00
Activation PKG Iβ Ka (PKG Iβ): 0.9 µM
Specificity IBL cGMP-RIA [4]: 1.00

— PMC3145891 (Naunyn-Schmiedeberg's Archives of Pharmacology, 2011)
